DAGLB inhibitor – diacylglycerol lipase beta (human) inhibition | Q8NCG7 | HEK293T DAGLB membrane lysate, EnzChek fluorogenic substrate | inhibition, % at 5.17 µM | actives 0.059% (n = 340,000) | AID 504411; in the data active = inhibition above about 34%;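 also: 0% = enzyme with vehicle and 100% = wells lacking enzyme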
PLCb3 inh – PLC-beta3 (human) inhibition, primary screen. Q01970. inhibition, % at 12.2 µM. actives 0.18% (n = 370,000). Purified PLC-beta3, fluorogenic substrate, fluorescence;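 also: 0% = median of compound wells on plate and 100% = full blocker control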
PLC-gamma1 inh – blocks human PLC-gamma1 enzyme activity. P19174. purified PLC-gamma1, fluorogenic substrate, fluorescence. inhibition, % at 12.2 µM. actives 0.84% (n = 370,000); in the data active = inhibition above about 9.5%
sPLA2-III inh – Blocks human group III sPLA2 activity; Q9NZ20; QFRET BODIPY PC-A2 liposome hydrolysis, fluorescence; inhibition, % at 12.2 µM; actives 0.56% (n = 370,000); AID 743126;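 active = inhibition above mean plus 3 SD of compounds lying within the high and low control bounds, cut at about 19% in these data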;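 also: 0% = median of test compound wells and 100% = no enzyme DMSO wells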
Target sequence (Q9NZ20 whole entry, looked up): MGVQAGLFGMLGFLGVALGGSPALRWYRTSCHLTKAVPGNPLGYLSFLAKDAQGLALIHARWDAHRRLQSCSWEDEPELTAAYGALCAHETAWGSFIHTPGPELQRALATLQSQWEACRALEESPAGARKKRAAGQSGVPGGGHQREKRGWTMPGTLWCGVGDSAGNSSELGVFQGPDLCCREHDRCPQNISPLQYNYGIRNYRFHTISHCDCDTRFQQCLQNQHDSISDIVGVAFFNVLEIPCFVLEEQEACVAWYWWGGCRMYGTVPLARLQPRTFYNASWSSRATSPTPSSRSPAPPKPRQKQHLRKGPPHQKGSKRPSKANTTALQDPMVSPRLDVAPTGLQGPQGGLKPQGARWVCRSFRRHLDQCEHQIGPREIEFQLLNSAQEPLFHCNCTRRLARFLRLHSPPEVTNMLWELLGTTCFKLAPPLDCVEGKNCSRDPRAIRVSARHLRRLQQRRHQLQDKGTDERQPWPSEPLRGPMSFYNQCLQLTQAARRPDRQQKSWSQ
TbMetRS inhib – Trypanosoma brucei MetRS inhibition | purified T. brucei MetRS, ATP depletion, Kinase-Glo luminescence | inhibition, % at 11.9 µM | actives 0.4% (n = 360,000) | AID 624268;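 active = inhibition above a per-plate cutoff of the control wells' mean inhibition plus 3 SD, cut at about 5.5% in these data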;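 also: 0% = DMSO wells median and 100% = median of wells with control inhibitor compound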
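Material: T. brucei methionyl-tRNA synthetase, purified; reagent: substrates ATP, L-methionine and bulk Escherichia coli tRNA; dosing: 11.9 µM single point; timing: 15 min plus 2 h at 25 °C; detection: luminescence of leftover ATP; evaluation: % inhibition; control set: DMSO-only wells as low control; replicates: singlicate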
PLCgamma1 ctr – counter-screen for PLC-beta3 inhibitors: inhibitors of human PLC-gamma1. shares compounds with PLC-gamma1 inh. inhibition, % at 12.3 µM. purified PLC-gamma1, fluorogenic substrate, fluorescence. AID 743258. actives 3.1% (n = 3,300); in the data active = inhibition above about 9.5%
PLCb3 confirm – human PLC-beta3 inhibition, confirmation | inhibition, % at 12.3 µM | purified PLC-beta3, fluorogenic substrate fluorescence | actives 1% (n = 3,300) | AID 743261 | shares compounds with PLC-gamma1 inh
The depositor's hits bear a star; . = no result shown. Compounds with a hit are over-represented: about 1.9% of the library has one in this group of screens. Rule as the data show it, unless noted: active = inhibition above about 11%; inactive = the rest.

SMILES	DAGLB inhibitor	PLCb3 inh	PLC-gamma1 inh	sPLA2-III inh	TbMetRS inhib	PLCgamma1 ctr	PLCb3 confirm
O=C(Nc1ccc(S(=O)(=O)Nc2ncccn2)cc1)c1ccc(Br)s1	3	-4	11*	1	-1	-5	-1
Cc1cc2c(c(=O)o1)[C@@]1(C(=O)N(C)c3cccc(Br)c31)C1=C(CCCC1=O)O2	.	1	5	10	.	.	.
CCCOc1nccc2c1n(C)c(=O)n2C	.	3	0	2	.	.	.
CS(=O)(=O)c1nc(-c2ccc(Br)cc2)n[nH]1	0	-6	18*	-5	1	15*	-4
COc1ccc(CCNC(=O)Nc2nnc([C@@H]3C[C@H](O)[C@@H](CO)O3)s2)cc1OC	.	1	2	-1	0	.	.
COc1cccc(CNCC(O)COc2ccc(C(=O)c3ccccc3)cc2)c1 (stereo not given)	0	4	-2	-5	-1	.	.
O=C(Cn1c(=O)oc2ccccc21)Nc1ccc(Cl)cc1	-4	-1	11*	-7	1	-3	4
Cc1cc(C(=O)OCC(=O)c2cccc([N+](=O)[O-])c2)c2ccccc2n1	0	14*	9	-6	0	-6	-2
N=c1sccn1CC(=O)NCCc1ccc(Cl)cc1	-3	3	10*	2	0	-8	-7
COC(=O)c1cccc(OC[C@@H](O)CN2CCC(C(O)(c3ccccc3)c3ccccc3)CC2)c1	.	9	11*	-20	.	7	-4
CS(=O)(=O)c1ccc(-c2nn[nH]n2)cc1	-1	1	0	2	-1	.	.
O=C(NCCN1CCOCC1)Nc1ccc(Cl)cc1	4	-1	12*	-4	0	-3	1
Oc1c(N=NC(=S)Nc2ccccc2F)c2ccccc2n1Cc1ccc(F)cc1	11	10	10*	7	0	-2	-4
O=C(COC(=O)c1c(Cl)cccc1Cl)Nc1cc(Cl)ccc1Oc1ccccc1	-4	4	11*	3	-1	-6	-6
NC(=O)C1CNc2ccccc2O1 (stereo not given)	-3	7	11*	7	-1	-3	-3
CC(OP(=O)(O)C(NC(=O)[C@H](Cc1ccc(O)cc1)NC(=O)OC(C)(C)C)C(C)C)C(=O)O (stereo not given in full)	.	0	1	10	.	.	.
C=C(C)COc1ccc(-c2n[nH]c(C)c2Oc2ccccc2OC)c(O)c1	-11	1	1	-28	0	.	.
CCN1C(=O)C(CC(=O)Nc2ccc(OC)cc2)N(CCCN2CCN(c3ccc(F)cc3)CC2)C1=S (stereo not given)	-7	-4	0	-38	-1	.	.
C[C@H]1COc2cc(Br)ccc2S(=O)(=O)N1Cc1cn(Cc2ccco2)nn1	.	0	-1	0	.	.	.
O=C(NCc1ccccc1)[C@@H]1CCCN1C(=O)[C@H]1CCCN1C(=O)N1CCCCC1	.	4	5	0	.	.	.
CCCC(=O)NC(c1ccc(C)cc1)c1ccc2cccnc2c1O (stereo not given)	14	.	.	.	0	.	.
Cc1ccc(S(=O)(=O)N2CCN(C(=O)COC(=O)COc3ccc(Cl)c(C)c3)CC2)c(C)c1	-4	-2	-1	1	-1	.	.
O=C(c1c(F)cccc1F)N1CCN(c2ccccc2F)CC1	-1	16*	5	-2	-2	-3	-1
CCN(CC)C(=O)c1cc2c(=O)oc3ccccc3c2s1	0	6	11*	8	0	-5	-3
NC(=O)C1CC(=O)N(c2ccc(OCc3ccc(Cl)cc3Cl)cc2)C1 (stereo not given)	-1	1	-1	8	3	.	.
O=S(=O)(Nc1ccc(F)cc1)N1CCCCCC1	-7	6	-1	-2	-1	.	.
Cc1ccc(-c2c(NC(=O)Nc3ccc(F)cc3)nc3ncccn23)cc1	.	-242	-176	-1	.	.	.
COc1ccc(C(=O)N/N=C(\c2ccccc2)c2ccccn2)cc1	1	3	5	3	0	.	.
O=[N+]([O-])c1c(Nc2ccccc2)ccc2nonc12	3	7	9	7	0	.	.

Screens from PubChem BioAssay.
